Published values from different studies.
Compare with care: the assays were run in different laboratories.
Cell line: MCF7
Effect on: cell growth or viability

Nc1nc2ccc(-c3c/c(=N\c4ccccc4NC(=O)C4CCNC4)c4ccccc4o3)cc2o1 (stereo not shown)  inhibition (CCK-8; 1 µM): 11.6%
COc1cccc2c1C(=O)c1c(O)c3c(c(O)c1C2=O)C[C@@](O)(C(=O)CO)C[C@@H]3O[C@H]1C[C@H](N)[C@H](O)[C@H](C)O1  IC50 (MTT; 24 h): 1090 nM
NCCC(=O)Nc1ccccc1/N=c1\cc(-c2ccc3nc(N)oc3c2)oc2ccccc12  inhibition (CCK-8; 1 µM): 46%
O=C(Nc1ccc(Cl)cc1)Nc1cccc(-c2cn(Cc3ccc(Cl)cc3)nn2)c1  viability (CCK-8; 50 µM; 48 h): 104%
COc1ccc(NC(=O)Nc2ccc(-c3cn(Cc4cccc(Cl)c4)nn3)cc2)cc1  viability (CCK-8; 50 µM; 72 h): 98.2%
COc1ccc2oc(-c3ccc4nc(N)oc4c3)c/c(=N\c3ccccc3NC(=O)CCN)c2c1  inhibition (CCK-8; 1 µM): 15%
O=C(NCc1cn(Cc2ccc(Cl)cc2)nn1)Nc1ccc(Cl)cc1  viability (CCK-8; 50 µM; 48 h): 80.8%
COc1ccc(NC(=O)NCc2cn(Cc3ccc(C)cc3)nn2)cc1  viability (CCK-8; 50 µM; 72 h): 101%
C[C@H](N)C(=O)Nc1ccccc1/N=c1\cc(-c2ccc3c(c2)OCCO3)oc2cc(F)ccc12  inhibition (CCK-8; 1 µM): 3.33%
COc1ccc(NC(=O)NCc2cn(Cc3ccccc3C)nn2)cc1  viability (CCK-8; 50 µM; 48 h): 96.3%
O=C(NCc1cn(Cc2ccc(Cl)cc2)nn1)Nc1ccccc1Br  viability (CCK-8; 50 µM; 72 h): 88.6%
O=C(Nc1ccc(Cl)cc1)Nc1cccc(-c2cn(Cc3cccc(Br)c3)nn2)c1  viability (CCK-8; 50 µM; 48 h): 85.3%
O=C(Nc1ccc(Cl)cc1)Nc1ccc(-c2cn(Cc3ccc(Br)cc3)nn2)cc1  viability (CCK-8; 50 µM; 48 h): 93.7%
COc1ccc(NC(=O)Nc2cccc(-c3cn(Cc4ccccc4C)nn3)c2)cc1  viability (CCK-8; 50 µM; 72 h): 72.3%
O=C(Nc1ccc(-c2cn(Cc3ccc(Cl)cc3)nn2)cc1)Nc1ccccc1Br  viability (CCK-8; 50 µM; 48 h): 99.3%
CNCCC(=O)Nc1ccccc1/N=c1\cc(-c2ccc3nc(N)oc3c2)oc2ccccc12  inhibition (CCK-8; 1 µM): 31.9%
O=C(Nc1ccc(Cl)cc1)Nc1cccc(-c2cn(Cc3cccc(Cl)c3)nn2)c1  viability (CCK-8; 50 µM; 48 h): 92.3%
Nc1ccccc1/N=c1\cc(-c2ccc3c(c2)OCO3)oc2ccccc12  inhibition (CCK-8; 1 µM): 7.65%
COc1cccc2c1C(=O)c1c(O)c3c(c(O)c1C2=O)C[C@@](O)(C(=O)CO)C[C@@H]3O[C@H]1C[C@H](N)[C@H](O)[C@H](C)O1  IC50 (MTT; 48 h): 3100 nM
